Test results as given in ChEMBL document CHEMBL3603782, “Antimalarial benzoheterocyclic 4-aminoquinolines: Structure-activity relationship, in vivo evaluation, mechanistic and bioactivation studies” (Bioorg Med Chem, 2015).
Activity calls are given as the source filed them. The rule behind the calls is not given here.

Columns and labels:
Plasmodium falciparum [1] = assay: Antiplasmodial activity against Plasmodium falciparum W2 infected in human erythrocytes after 48 hrs by [3H]-hypoxanthine incorporation assay; assay type: functional, organism-based
Plasmodium falciparum [2] = assay: Antiplasmodial activity against multidrug-resistant Plasmodium falciparum K1 infected in human erythrocytes after 48 hrs by [3H]-hypoxanthine incorporation assay; assay type: functional, organism-based
Outline: (§1)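 Modified [3H]-hypoxanthine incorporation assay against P. falciparum NF54 (sensitive) and K1 (multidrug-resistant). Values are means of ≥2 or ≥3 independent experiments. The resistance index is the K1 IC50 divided by the NF54 IC50.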

Plasmodium falciparum [3] = assay: Resistance index, ratio of IC50 for multidrug-resistant Plasmodium falciparum K1 to IC50 for Plasmodium falciparum W2; assay type: functional
Plasmodium falciparum [4] = assay: Resistance index, ratio of IC50 for multidrug-resistant Plasmodium falciparum K1 to IC50 for chloroquine-sensitive Plasmodium falciparum NF54; assay type: functional; outline: as §1
Plasmodium berghei [5] = assay: Antimalarial activity against GFP-transfected Plasmodium berghei ANKA infected in mouse assessed as mean survival days at 50 mg/kg, po; assay type: functional
Outline: (§2)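 Mice (n = 3) infected with GFP-transfected P. berghei ANKA. Compound given orally, dissolved in a vehicle containing ethanol and diluted 10× with water. Multi-dose arms were dosed once daily on four consecutive days (4, 24, 48, 72 h post-infection). Parasitaemia was measured by flow cytometry, detection limit 0.1%. Activity is % reduction relative to controls. Survival was followed for 30 days.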

[6] = Metabolic stability in BALB/c mouse liver microsomes assessed as compound remaining at […] after 30 mins by HPLC-MS/MS analysis in presence of NADPH; assay type: ADME; conditions: read-out: Stability
Plasmodium berghei [7] = assay: Antimalarial activity against GFP-transfected Plasmodium berghei ANKA infected in mouse assessed as reduction in parasitemia at 50 mg/kg, po qd administered for 4 days measured on day 4 post last dose by flow cytometric analysis relative to control; assay type: functional; design: scale not given: the % may be the effect or the level left
Plasmodium berghei [8] = assay: Antimalarial activity against GFP-transfected Plasmodium berghei ANKA infected in mouse assessed as mean survival days at 50 mg/kg, po qd administered for 4 days; assay type: functional; outline: as §2
[9] = Inhibition of beta haematin formation after 5 to 6 hrs by pyridine-ferrichrome method; assay type: physicochemical
Outline: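 Modified β-haematin inhibition assay. Compounds from DMSO stocks, 0–1000 µM final, in duplicate. NP-40 added (30.55 µM). Haematin suspension added to give 0.5 M acetate pH 4.8 and 100 µM haematin, then incubated 5–6 h at 37 °C. Free haeme detected with pyridine/H2O/acetone/0.2 M HEPES pH 7.4 reagent (final pyridine ~5% v/v) plus acetone, and absorbance read.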

[10] = Lipophilicity, log P of the compound; assay type: physicochemical; conditions: octanol/water
Plasmodium berghei [11] = assay: Antimalarial activity against GFP-transfected Plasmodium berghei ANKA infected in mouse assessed as reduction in parasitemia at 10 mg/kg, po qd administered for 4 days measured on day 4 post last dose by flow cytometric analysis relative to control; assay type: functional; design: scale not given: the % may be the effect or the level left
[12] = Selectivity index, ratio of IC50 for CHO cells to IC50 for chloroquine-sensitive Plasmodium falciparum NF54; assay type: toxicity, cell-based; conditions: hamster, read-out: Ratio IC50
Plasmodium berghei [13] = assay: Antimalarial activity against GFP-transfected Plasmodium berghei ANKA infected in mouse assessed as reduction in parasitemia at 50 mg/kg, po by flow cytometric analysis relative to control; assay type: functional; design: scale not given: the % may be the effect or the level left
Plasmodium berghei [14] = assay: Antimalarial activity against GFP-transfected Plasmodium berghei ANKA infected in mouse assessed as mean survival days at 10 mg/kg, po qd administered for 4 days; assay type: functional; outline: as §2
Plasmodium falciparum [15] = assay: Antiplasmodial activity against chloroquine-sensitive Plasmodium falciparum NF54 infected in human erythrocytes after 48 hrs by [3H]-hypoxanthine incorporation assay; assay type: functional, organism-based; outline: as §1
[16] = Metabolic stability in human liver microsomes assessed as compound remaining at […] after 30 mins by HPLC-MS/MS analysis in presence of NADPH; assay type: ADME; conditions: read-out: Stability
CHO = assay: Cytotoxicity against CHO cells by MTT assay; assay type: cell-based; conditions: Cricetulus griseus
Outline: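 CHO cells, MTT assay. Stocks 20 mg/mL in DMSO, diluted in complete medium; undissolved samples tested as suspensions. Emetine served as reference (10-fold dilutions, 6 concentrations, lowest 0.001 µg/mL). IC50 derived from full dose–response curves by non-linear fitting.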

Plasmodium berghei [17] = assay: Antimalarial activity against GFP-transfected Plasmodium berghei ANKA infected in mouse assessed as mean survival days at 30 mg/kg, po qd administered for 4 days; assay type: functional; outline: as §2
[18] = Cmax in C57Bl/6 mouse at 20 mg/kg, po; assay type: ADME, organism-based; design: dose 20 mg/kg, route oral; conditions: in vivo
Outline: (§3)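 C57Bl/6 mice, n = 3 per route. IV group dosed 5 mg/kg in DMSO, PEG, EtOH, PPG (2:6:1:7, v/v); tail-tip blood (20 µL) at 0.08, 0.5, 1, 3, 7 and 24 h. Oral group received a single 20 mg/kg gavage as a suspension in 0.5% HPMC in water; blood at 0.5, 1, 3, 5 and 24 h. Whole-blood LC–MS/MS (10–5000 ng/mL) after methanol protein precipitation; non-compartmental analysis.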

Mus musculus [19] = assay: AUC in C57Bl/6 mouse at 5 mg/kg, iv; assay type: ADME, organism-based; conditions: in vivo; outline: as §3
[20] = Tmax in C57Bl/6 mouse at 20 mg/kg, po; assay type: ADME, organism-based; conditions: in vivo; outline: as §3
[21] = Cmax in C57Bl/6 mouse at 5 mg/kg, iv; assay type: ADME, organism-based; design: dose 5 mg/kg, route intravenous; conditions: in vivo; outline: as §3
[22] = Oral bioavailability in C57Bl/6 mouse at 20 mg/kg; assay type: ADME, organism-based; conditions: in vivo; outline: as §3
[23] = Total clearance in C57Bl/6 mouse at 5 mg/kg, iv; assay type: ADME, organism-based; conditions: in vivo; outline: as §3
[24] = Elimination half life in C57Bl/6 mouse at 20 mg/kg, po; assay type: ADME, organism-based; conditions: in vivo, read-out: beta t1/2 (converted); outline: as §3
[25] = Volume of distribution in C57Bl/6 mouse at 5 mg/kg, iv; assay type: ADME, organism-based; conditions: in vivo; outline: as §3
Mus musculus [26] = assay: AUC in C57Bl/6 mouse at 20 mg/kg, po; assay type: ADME, organism-based; conditions: in vivo; outline: as §3
Plasmodium berghei [27] = assay: Antimalarial activity against GFP-transfected Plasmodium berghei ANKA infected in mouse assessed as cure rate at 50 mg/kg, po qd administered for 4 days measured over 30 days; assay type: functional, organism-based
[28] = Elimination half life in C57Bl/6 mouse at 5 mg/kg, iv; assay type: ADME, organism-based; conditions: in vivo, read-out: beta t1/2 (converted); outline: as §3
[29] = Drug metabolism assessed as ratio of sum of compound adduct peak area to clozapine adduct peak area by GSH trapping method; assay type: physicochemical
[30] = Stability of the compound by potassium cyanide trapping method; assay type: physicochemical
[31] = Stability of the compound by methoxylamine trapping method; assay type: physicochemical
Mus musculus [32] = assay: Toxicity in mouse infected with GFP-transfected Plasmodium berghei ANKA at 50 mg/kg, po qd administered for 4 days measured over 30 days; assay type: organism-based; conditions: in vivo, 720 h
Plasmodium berghei [33] = assay: Antimalarial activity against GFP-transfected Plasmodium berghei ANKA infected in mouse assessed as cure rate at 10 mg/kg, po qd administered for 4 days measured over 30 days; assay type: functional, organism-based

Row | Compound | IC50 (Plasmodium falciparum [2]) | Ratio IC50 (Plasmodium falciparum [3]) | Ratio IC50 (Plasmodium falciparum [4]) | MSD (Plasmodium berghei [5]) | remaining at 0.5 h [6] | Activity (Plasmodium berghei [7]) | MSD (Plasmodium berghei [8]) | IC50 [9] | Activity (Plasmodium berghei [11]) | selectivity ratio [12] | Activity (Plasmodium berghei [13]) | MSD (Plasmodium berghei [14]) | IC50 (Plasmodium falciparum [15]) | remaining at 0.5 h [16] | IC50 (CHO) | further results
1 | Clc1ccc2c(Nc3ccc4[nH]c(NCCN5CCOCC5)nc4c3)ccnc2c1 | 742 nM | 3.93 | – | – | – | – | – | – | – | – | – | – | – | – | – | IC50 (Plasmodium falciparum [1]): 189 nM
2 | CN(C)CCNc1nc2cc(Nc3ccnc4cc(Cl)ccc34)ccc2o1 | 42 nM | – | 3.5 | 13.7 days | > 99% | 99.8% | 29.3 days | 363 µM | 99.9% | 633 | 99.5% | 24 days | 12 nM | > 99% | 7.59 µM | logP [10]: 3.38
3 | CCN(CC)CCCC(C)Nc1ccnc2cc(Cl)ccc12 (stereo not given) [CHLOROQUINE] | – | – | – | – | – | – | – | – | 99.9% | – | – | 16 days | – | – | – | MSD (Plasmodium berghei [17]): 24 days
4 | Clc1ccc2c(Nc3ccc4oc(NCCCN5CCCCC5)nc4c3)ccnc2c1 | 39 nM | – | 3.9 | 14 days | 49% | 99.8% | >30 days | 105 µM | 99.8% | 1060 | 99.5% | 15.7 days | 10 nM | 70% | 10.6 µM | Cmax [18]: 1010 nM; AUC (Mus musculus [19]): 454 (umol/L).min; Tmax [20]: 2.9 h; Cmax [21]: 2740 nM; bioavailability [22]: 56%; clearance [23]: 28.3 mL/min/kg; logP [10]: 4.16; half-life [24]: 654 min; Vd [25]: 24.5 L/kg; AUC (Mus musculus [26]): 1020 (umol/L).min; Activity (Plasmodium berghei [27]): Active; half-life [28]: 600 min
5 | CC(C)(C)Nc1nc2cc(Nc3ccnc4cc(Cl)ccc34)ccc2s1 | – | 0.79 | – | – | – | – | – | – | – | – | – | – | – | – | – | Ratio [29]: 0.74; Stability [30]: Unstable; Stability [31]: Unstable
6 | Clc1ccc2c(Nc3ccc4oc(NCCN5CCCC5)nc4c3)ccnc2c1 | – | 2.75 | 3.73 | 23.3 days | 81% | 99.8% | >30 days | 91.5 µM | 99.8% | 327 | 99.5% | >30 days | 15 nM | 62% | 4.9 µM | Activity (Mus musculus [32]): Non-toxic; Activity (Plasmodium berghei [27]): Active; Activity (Plasmodium berghei [33]): Active
7 | CCN(CC)Cc1cc(Nc2ccnc3cc(Cl)ccc23)ccc1O [AMODIAQUINE] | 8 nM | 1.6 | 2.5 | – | – | 99.9% | >30 days | 43.5 µM | 100% | 36800 | – | >30 days | 4 nM | – | 147 µM | IC50 (Plasmodium falciparum [1]): 5 nM
